Results collected from several papers.
Protocols differ between the studies behind these lines.
Target: Myosin light chain kinase (MYLK3, Homo sapiens, UniProt Q32MK0)
Residues used in one study (Q32MK0 1-819): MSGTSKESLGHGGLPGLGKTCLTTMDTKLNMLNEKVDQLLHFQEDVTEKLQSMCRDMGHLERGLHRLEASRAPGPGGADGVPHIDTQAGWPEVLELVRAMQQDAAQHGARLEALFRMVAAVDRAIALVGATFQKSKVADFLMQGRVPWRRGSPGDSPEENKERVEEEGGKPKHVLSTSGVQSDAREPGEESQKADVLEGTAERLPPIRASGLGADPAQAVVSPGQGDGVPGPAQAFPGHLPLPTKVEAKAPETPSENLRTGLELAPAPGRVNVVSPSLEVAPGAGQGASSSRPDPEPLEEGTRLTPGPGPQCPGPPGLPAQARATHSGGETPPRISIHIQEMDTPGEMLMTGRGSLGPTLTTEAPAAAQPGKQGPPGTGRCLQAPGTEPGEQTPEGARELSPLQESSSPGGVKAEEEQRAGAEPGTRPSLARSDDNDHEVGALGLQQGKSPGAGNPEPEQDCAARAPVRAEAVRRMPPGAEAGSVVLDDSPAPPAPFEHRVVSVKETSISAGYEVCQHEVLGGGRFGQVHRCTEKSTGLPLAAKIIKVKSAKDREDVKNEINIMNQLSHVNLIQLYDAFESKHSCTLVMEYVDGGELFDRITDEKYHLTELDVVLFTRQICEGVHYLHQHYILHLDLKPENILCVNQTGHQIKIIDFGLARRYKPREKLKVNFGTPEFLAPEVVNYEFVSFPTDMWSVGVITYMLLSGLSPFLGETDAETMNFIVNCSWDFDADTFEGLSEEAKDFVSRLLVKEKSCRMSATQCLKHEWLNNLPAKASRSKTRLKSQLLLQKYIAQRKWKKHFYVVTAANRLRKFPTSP

SMILES | assay | conditions | remaining binding
N[C@@H]1CCN(c2nccc(-c3cnn4ncccc34)n2)C1 | binding | 1 µM | 100%
O=C(NCCCN1CCOCC1)c1ccc(Nc2nccc(-c3cc4ccccc4s3)n2)cc1 | binding, competition with immobilised ligand | 1 µM | 3.6%
CS(=O)(=O)N1CCCC(NC(=O)[C@H](CCC2CCCCC2)NC(=O)c2ccc(CNC(=O)c3cnc4ccccn34)cc2)C1 (stereo partly drawn) | cell-free assay, competition with immobilised ligand | 0.1 µM | 88%
C=CC(=O)N1CCC(C(=O)NCC(=O)N2CCN(c3nc(-c4cnc(N)nc4C(F)F)nc(N4CCOCC4)n3)CC2)CC1 | binding, competition with immobilised ligand | 1 µM | 92%
CC1CCCN1c1nccc(-c2cnn3ncccc23)n1 (stereo not drawn) | binding | 1 µM | 100%
O=C(NCCCN1CCOCC1)c1ccc(Nc2ncc(Cl)c(-c3ccc(Cl)s3)n2)cc1 | binding, competition with immobilised ligand | 1 µM | 7.9%
CN(C)c1ncc(F)c(-c2cnn3ncccc23)n1 | binding | 1 µM | 77%
C[C@H](c1ccc(F)cc1)N(Cc1cccc(C(=O)O)c1)C(=O)c1cnc2ccccc2c1 | cell-free assay, competition with immobilised ligand | 1 µM | 100%
COc1ncc2cc3ccccc3nc2c1C#N | cell-free assay, competition with immobilised ligand | 5 µM | 96%
COc1ccc2c(c1)O[C@H](c1ccc(OC)c(OC)c1)C[C@@H]2NC(=O)C1(c2ccc3c(c2)OC(F)(F)O3)CC1 | cell-free assay, competition with immobilised ligand | 1 µM | 95%
CN(C)c1nccc(-c2cnc3ncccn23)n1 | binding | 1 µM | 100%
COc1cnc(Nc2cccc(S(N)(=O)=O)c2)nc1N1CCN(c2ccccc2)CC1 | binding, competition with immobilised ligand | 1 µM | 97%
C[C@@H](c1ccc(-n2cnc3c(N)ncnc32)cc1)N1CCc2nn(C)c(Cc3ccccc3)c2C1=O | binding, competition with immobilised ligand | 0.1 µM | 100%
COc1cnc(Nc2cccc(S(N)(=O)=O)c2)nc1N1CCN(c2ccccc2)C(=O)C1 | binding, competition with immobilised ligand | 1 µM | 97%
CN(c1nccc(-c2cnn3ncccc23)n1)C1CC1 | binding | 1 µM | 100%
CS(=O)(=O)NCC[C@H](NC(=O)c1cncc2c1cnn2-c1ccc(F)cc1)c1ccnc(S(C)(=O)=O)c1 | cell-free assay, competition with immobilised ligand | 1 µM | 100%
C[C@H]1CCN(c2nccc(-c3cnn4ncccc34)n2)C1 | binding | 1 µM | 98%
Nc1c(C(=O)NCc2ccc(C(=O)NCCCC3CCCCC3)cc2)cnn1-c1ccccc1 | cell-free assay, competition with immobilised ligand | 0.1 µM | 100%
O=C(NCC1CCOCC1)c1n[nH]cc1NC(=O)c1c(F)cccc1F | binding, competition with immobilised ligand | 1 µM | 100%
Cc1cnc(Nc2ccc(C(=O)N3CCC(N4CCCC4)CC3)cc2)nc1-c1cc2ccccc2s1 | binding, competition with immobilised ligand | 1 µM | 5.1%
C[C@@H]1CN(c2cc(-c3nn(C)c4ccc(OC5(C)CC5)cc34)ncn2)C[C@H](C)O1 | cell-free assay, competition with immobilised ligand | 1 µM | 97%
